Laboratory results published in ChEMBL document CHEMBL2040765, “Synthesis and anticancer activity of a series of norcantharidin analogues” (2012).

What was measured:
Assay type in all cases: functional
MCF7 [1] = assay: Growth inhibition of human MCF7 cells at 100 uM after 72 hrs y MTT assay
Procedure, shortened: (§1)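 Log-phase cells in supplemented DMEM (10% FBS, 4 mM glutamine, antibiotics; 37 °C, 5% CO2) were plated in duplicate at 2500–4000 cells/well. Compound was added 24 h later at a fixed 100 µM, from 40 mM DMSO stocks. After 72 h, MTT absorbance was read at 540 nm and expressed as percent growth inhibition; 100% means total inhibition.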

A2780 [2] = assay: Growth inhibition of human A2780 cells at 100 uM after 72 hrs y MTT assay; conditions: Homo sapiens, A2780, 72 h; read-out: GI; procedure, shortened: as §1
[3] = Growth inhibition of human BE(2)-C cells at 100 uM after 72 hrs y MTT assay; procedure, shortened: as §1
SW480 [4] = assay: Growth inhibition of human SW480 cells at 100 uM after 72 hrs y MTT assay; procedure, shortened: as §1
A-431 [5] = assay: Growth inhibition of human A431 cells at 100 uM after 72 hrs y MTT assay; procedure, shortened: as §1
DU-145 [6] = assay: Growth inhibition of human DU145 cells at 100 uM after 72 hrs y MTT assay; conditions: for inhibition of growth at 100 µM: Homo sapiens, DU-145, 72 h, read-out: GI; procedure, shortened: as §1
[7] = Growth inhibition of human SJ-G2 cells at 100 uM after 72 hrs y MTT assay; procedure, shortened: as §1
NCI-H460 [8] = assay: Growth inhibition of human H460 cells at 100 uM after 72 hrs y MTT assay; procedure, shortened: as §1
HT-29 [9] = assay: Growth inhibition of human HT-29 cells at 100 uM after 72 hrs y MTT assay; procedure, shortened: as §1
HT-29 [10] = assay: Growth inhibition of human HT-29 cells after 72 hrs y MTT assay; conditions: HT-29, 72 h
Procedure, shortened: (§2)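 Cells kept in DMEM with 10% FBS, 10 mM sodium bicarbonate, penicillin, streptomycin and 4 mM glutamine at 37 °C under 5% CO2. Log-phase cells were plated in duplicate at 2500–4000 cells/well. After 24 h, compound in medium was added; analogue stocks were 40 mM in DMSO. Growth was read after 72 h by MTT absorbance at 540 nm in dose-response testing.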

A-431 [11] = assay: Growth inhibition of human A431 cells after 72 hrs y MTT assay; conditions: A-431, 72 h; procedure, shortened: as §2
DU-145 [12] = assay: Growth inhibition of human DU145 cells after 72 hrs y MTT assay; conditions: DU-145, 72 h; procedure, shortened: as §2
[13] = Growth inhibition of human BE(2)-C cells after 72 hrs y MTT assay; procedure, shortened: as §2
MCF7 [14] = assay: Growth inhibition of human MCF7 cells after 72 hrs y MTT assay; conditions: MCF7, 72 h; procedure, shortened: as §2
SW480 [15] = assay: Growth inhibition of human SW480 cells after 72 hrs y MTT assay; conditions: SW480, 72 h; procedure, shortened: as §2
A2780 [16] = assay: Growth inhibition of human A2780 cells after 72 hrs y MTT assay; conditions: A2780, 72 h; procedure, shortened: as §2
[17] = Growth inhibition of human SJ-G2 cells after 72 hrs y MTT assay; conditions: SJ-G2, 72 h; procedure, shortened: as §2
NCI-H460 [18] = assay: Growth inhibition of human H460 cells after 72 hrs y MTT assay; conditions: NCI-H460, 72 h; procedure, shortened: as §2

Q: With O=C1O[C@@H](OCC2CO2)[C@@H]2[C@H]1[C@H]1CC[C@@H]2O1 (stereo in doubt; 21) as the compound, how does the “growth inhibition (GI)” value (MCF7 [1]) read?
A: 33%

Q: And the inhibition of growth at 100 µM (A2780 [2])?
A: 42%

Q: What about the “growth inhibition (GI)” value [3] of the same compound?
A: 35%

Q: What about the “growth inhibition (GI)” value (SW480 [4]) of the same compound?
A: 23%

Q: What about the inhibition of growth at 100 µM (A-431 [5]; Homo sapiens, A-431, 72 h, read-out: GI) of the same compound?
A: 22%

Q: What about the inhibition of growth at 100 µM (DU-145 [6]) of the same compound?
A: 25%

Q: What about the “growth inhibition (GI)” value [7] of the same compound?
A: 73%

Q: And the inhibition of growth at 100 µM (NCI-H460 [8]; Homo sapiens, NCI-H460, 72 h, read-out: GI)?
A: 7%

Q: What about the “growth inhibition (GI)” value (HT-29 [9]) of the same compound?
A: 68%

Q: Which GI50 (HT-29 [10]) does the source give for O=C1O[C@H](OCCCOP(=O)(O)O)[C@@H]2[C@H]1[C@H]1CC[C@@H]2O1 here?
A: 42 µM

Q: What about the GI50 (A-431 [11]) of the same compound?
A: 52 µM

Q: What about the GI50 (DU-145 [12]) of the same compound?
A: 65 µM

Q: What about the GI50 [13] of the same compound?
A: 67 µM

Q: And the GI50 (MCF7 [14])?
A: 45 µM

Q: And the GI50 (SW480 [15])?
A: 65 µM

Q: And the GI50 (A2780 [16])?
A: 33 µM

Q: And the GI50 [17]?
A: 57 µM

Q: For CC1OC1CO[C@H]1OC(=O)[C@H]2[C@@H]1[C@@H]1CC[C@H]2O1 (stereo in doubt; 23), which “growth inhibition (GI)” value (MCF7 [1]) is on record?
A: 61%

Q: And the inhibition of growth at 100 µM (A2780 [2])?
A: 55%

Q: What about the “growth inhibition (GI)” value [3] of the same compound?
A: 54%

Q: And the “growth inhibition (GI)” value (SW480 [4])?
A: 41%

Q: And the “growth inhibition (GI)” value (A-431 [5])?
A: 35%

Q: And the inhibition of growth at 100 µM (DU-145 [6])?
A: 37%

Q: And the “growth inhibition (GI)” value [7]?
A: 88%

Q: And the “growth inhibition (GI)” value (NCI-H460 [8])?
A: 24%

Q: And the “growth inhibition (GI)” value (HT-29 [9])?
A: 75%

Q: What does the source list for O=C1O[C@H](O)[C@@H]2[C@H]1[C@H]1CC[C@@H]2O1?
A: GI50 (HT-29 [10]): 14 µM; GI50 (A-431 [11]): > 100 µM; GI50 (DU-145 [12]): > 100 µM; GI50 [13]: 28 µM; GI50 (MCF7 [14]): > 100 µM; GI50 (SW480 [15]): > 100 µM; GI50 (NCI-H460 [18]): > 100 µM; GI50 (A2780 [16]): > 100 µM; GI50 [17]: 15 µM

Q: Which GI50 (HT-29 [10]) does the source give for C/C=C/CO[C@@H]1OC(=O)[C@H]2[C@@H]1[C@@H]1CC[C@H]2O1 here?
A: 31 µM

Q: What about the GI50 (A-431 [11]) of the same compound?
A: > 100 µM

Q: And the GI50 (DU-145 [12])?
A: > 100 µM

Q: And the GI50 [13]?
A: 63 µM

Q: And the GI50 (MCF7 [14])?
A: > 100 µM

Q: And the GI50 (SW480 [15])?
A: > 100 µM

Q: And the GI50 (NCI-H460 [18])?
A: > 100 µM

Q: And the GI50 (A2780 [16])?
A: > 100 µM

Q: And the GI50 [17]?
A: 35 µM

Q: Which GI50 (HT-29 [10]) does the source give for O=C1OC(=O)C2C3CCC(O3)C12 (centres undefined) [DEMETHYL-CANTHARIDIN] here?
A: 23 µM

Q: What about the GI50 (A-431 [11]) of the same compound?
A: 72 µM

Q: What about the GI50 (DU-145 [12]) of the same compound?
A: 90 µM

Q: What about the GI50 [13] of the same compound?
A: 36 µM

Q: What about the GI50 (MCF7 [14]) of the same compound?
A: 34 µM

Q: And the GI50 (SW480 [15])?
A: 41 µM

Q: What about the GI50 (NCI-H460 [18]) of the same compound?
A: > 100 µM

Q: What about the GI50 (A2780 [16]) of the same compound?
A: 27 µM

Q: And the GI50 [17]?
A: 23 µM

Q: With CCCCCCO[C@@H]1OC(=O)[C@H]2[C@@H]1[C@@H]1CC[C@H]2O1 as the compound, how does the GI50 (A-431 [11]) read?
A: > 100 µM

Q: And the GI50 (DU-145 [12])?
A: > 100 µM

Q: What about the GI50 [13] of the same compound?
A: > 100 µM

Q: And the GI50 (MCF7 [14])?
A: > 100 µM

Q: What about the GI50 (SW480 [15]) of the same compound?
A: > 100 µM

Q: What about the GI50 (NCI-H460 [18]) of the same compound?
A: > 100 µM

Q: What about the GI50 (A2780 [16]) of the same compound?
A: > 100 µM

Q: What does the source list for CCCCCO[C@H]1OC(=O)[C@H]2[C@@H]1[C@@H]1CC[C@H]2O1?
A: GI50 (HT-29 [10]): 32 µM; GI50 (A-431 [11]): 68 µM; GI50 (DU-145 [12]): > 100 µM; GI50 [13]: 38 µM; GI50 (MCF7 [14]): 27 µM; GI50 (SW480 [15]): 39 µM; GI50 (NCI-H460 [18]): > 100 µM; GI50 (A2780 [16]): 20 µM; GI50 [17]: 37 µM

Q: With O=C1O[C@@H](OCC2CO2)[C@@H]2[C@H]1[C@H]1CC[C@@H]2O1 (stereo in doubt; 22) as the compound, how does the inhibition of growth at 100 µM (MCF7 [1]; Homo sapiens, MCF7, 72 h, read-out: GI) read?
A: 40%

Q: What about the inhibition of growth at 100 µM ([3]; Homo sapiens, BE(2)-C, 72 h, read-out: GI) of the same compound?
A: 38%

Q: What about the inhibition of growth at 100 µM (SW480 [4]; Homo sapiens, SW480, 72 h, read-out: GI) of the same compound?
A: 28%

Q: What about the “growth inhibition (GI)” value (A-431 [5]) of the same compound?
A: 28%

Q: And the “growth inhibition (GI)” value (DU-145 [6])?
A: 30%

Q: What about the inhibition of growth at 100 µM ([7]; Homo sapiens, SJ-G2, 72 h, read-out: GI) of the same compound?
A: 76%

Q: And the “growth inhibition (GI)” value (NCI-H460 [8])?
A: 14%

Q: And the inhibition of growth at 100 µM (HT-29 [9]; Homo sapiens, HT-29, 72 h, read-out: GI)?
A: 74%

Q: Which GI50 (HT-29 [10]) does the source give for CCO[C@H]1OC(=O)[C@H]2[C@@H]1[C@@H]1CC[C@H]2O1 here?
A: 77 µM

Q: What about the GI50 (A-431 [11]) of the same compound?
A: > 100 µM

Q: And the GI50 (DU-145 [12])?
A: > 100 µM

Q: And the GI50 [13]?
A: > 100 µM

Q: And the GI50 (MCF7 [14])?
A: > 100 µM

Q: And the GI50 (SW480 [15])?
A: > 100 µM

Q: What about the GI50 (NCI-H460 [18]) of the same compound?
A: > 100 µM

Q: What about the GI50 (A2780 [16]) of the same compound?
A: > 100 µM

Q: And the GI50 [17]?
A: 49 µM

Q: For O=C1O[C@H](OC2CCCCC2)[C@@H]2[C@H]1[C@H]1CC[C@@H]2O1, which GI50 (HT-29 [10]) is on record?
A: 45 µM

Q: What about the GI50 (A-431 [11]) of the same compound?
A: > 100 µM

Q: And the GI50 (DU-145 [12])?
A: > 100 µM

Q: And the GI50 [13]?
A: > 100 µM

Q: What about the GI50 (MCF7 [14]) of the same compound?
A: > 100 µM

Q: And the GI50 (SW480 [15])?
A: > 100 µM

Q: And the GI50 (NCI-H460 [18])?
A: > 100 µM

Q: And the GI50 (A2780 [16])?
A: > 100 µM

Q: What about the GI50 [17] of the same compound?
A: 41 µM

Q: What does the source list for O=C1O[C@H](OCCCOP(=O)(Oc2ccccc2)Oc2ccccc2)[C@@H]2[C@H]1[C@H]1CC[C@@H]2O1?
A: GI50 (HT-29 [10]): 40 µM; GI50 (A-431 [11]): > 100 µM; GI50 (DU-145 [12]): > 100 µM; GI50 [13]: > 100 µM; GI50 (MCF7 [14]): > 100 µM; GI50 (SW480 [15]): > 100 µM; GI50 (NCI-H460 [18]): > 100 µM; GI50 (A2780 [16]): > 100 µM; GI50 [17]: 40 µM
